Assay outcomes deposited in PubChem by several laboratories.
RTF Ca sens inh: cardiac RTF calcium desensitization | IANBD-labeled cardiac RTF, Ca2+ fluorescence | inhibition, % at 7.15 µM | actives 0.12% (n = 340,000) | AID 493244;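 active = inhibition above the mean inhibition of all tested compounds plus 3 SD, cut at about 17% in these data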;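 also: assay run at fixed EC70 calcium of 1.6 mM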
LANA DNA inh: blocks KSHV LANA C-terminal domain binding to DNA. MBP-C-LANA/FAM-LBS DNA binding, fluorescence polarization. AID 504423. actives 0.078% (n = 340,000). inhibition, % at 9 µM;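 active = highest replicate inhibition at or above 60% at 9 µM, even if other replicates fall short; inactive = all replicates below 60% inhibition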
RTF Ca sens act: increases calcium sensitivity of human cardiac regulated thin filaments; actives 0.24% (n = 340,000); activation, % at 7.2 µM; IANBD-labeled TnC RTF fluorescence at EC20 calcium; 0% EC20 calcium, 100% full calcium; AID 493008; P19429+P45379;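 active = activation above the mean over all tested compounds plus 3 SD, cut at about 30% in these data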;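 also: rise in fluorescence read as greater calcium sensitivity of cardiac thin filaments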
CAL PDZ FP-1: CAL PDZ (human) peptide binding inhibition; Q9HD26; purified CAL PDZ, TMR-peptide fluorescence polarization, 1 h; inhibition, % at 24.9 µM; actives 0.92% (n = 300,000);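 active = mean inhibition of at least 30% with at least half of replicates also reaching 30%; inconclusive = no clear call, values can overlap the other calls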
CAL PDZ FP-2: human CAL PDZ-peptide interaction inhibition | purified CAL PDZ, TMR-peptide fluorescence polarization, 1 h | inhibition, % at 20 µM | Q9HD26 | actives 0.02% (n = 330,000) | AID 504414;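 active = highest replicate inhibition of at least 40%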
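System: tagged CAL PDZ domain. Schedule: 1 h room-temperature incubation prior to read. Signal: fluorescence polarization (mP). Measure: percent inhibition from loss of millipolarization.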
Keap1-Nrf2 PPI: disrupts human Keap1 binding to Nrf2 peptide | Keap1 Kelch-Nrf2 peptide fluorescence polarization, 1536-well | inhibition, % at 9.4 µM | AID 504523 | actives 0.15% (n = 340,000); in the data active = inhibition above about 12%; inconclusive = no clear call, values can overlap the other calls; inactive = below about 7.3%;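 also: human Keap1 Kelch domain with fluorescein labeled Nrf2 9mer peptide probe; higher means more block of Keap1 binding to Nrf2 peptide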
Target sequence (Q14145 whole entry, looked up, the tested form may be a part): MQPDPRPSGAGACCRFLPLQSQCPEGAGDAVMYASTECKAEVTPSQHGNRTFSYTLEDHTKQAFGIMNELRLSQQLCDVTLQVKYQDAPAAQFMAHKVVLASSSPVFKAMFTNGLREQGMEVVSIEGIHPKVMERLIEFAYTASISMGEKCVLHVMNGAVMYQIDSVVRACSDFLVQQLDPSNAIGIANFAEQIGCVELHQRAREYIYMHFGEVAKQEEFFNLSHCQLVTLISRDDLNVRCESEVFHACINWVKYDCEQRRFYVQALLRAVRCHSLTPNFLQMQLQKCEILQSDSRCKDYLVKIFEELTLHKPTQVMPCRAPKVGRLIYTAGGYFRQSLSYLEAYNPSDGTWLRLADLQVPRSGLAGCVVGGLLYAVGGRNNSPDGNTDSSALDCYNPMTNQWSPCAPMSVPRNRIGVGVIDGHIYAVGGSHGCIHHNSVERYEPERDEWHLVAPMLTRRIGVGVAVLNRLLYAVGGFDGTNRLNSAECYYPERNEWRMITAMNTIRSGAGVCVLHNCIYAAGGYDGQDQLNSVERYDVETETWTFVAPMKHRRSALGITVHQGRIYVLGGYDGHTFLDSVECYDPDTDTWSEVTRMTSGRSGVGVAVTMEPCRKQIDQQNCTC
Of the large screens only hits and unclear results are named; the others gave an inactive call. Rows were chosen to be rich in hits. Some 1.3% of all compounds tested hit in one or more screens of this group.

O=C(COC(=O)Cc1ccc(F)cc1)NC1CCCCC1	CAL PDZ FP-1 34
O=C(NC1CCCCC1)c1ccc(CS(=O)(=O)c2ccc(Cl)cc2)o1	none
Cc1nc(C)c(-c2ccc(SCC(=O)Nc3cccc(Cl)c3)nn2)s1	none
CCOC(=O)c1c(NC(=O)CN2CCC(C)CC2)sc(C)c1C	CAL PDZ FP-1 45.5
O=C(Nc1nc2ccccc2s1)c1cccc(S(=O)(=O)N2CCc3ccccc32)c1	none
Cc1nnc(SC(C(=O)Nc2ccc(Cl)c([N+](=O)[O-])c2)c2ccccc2)[nH]c1=O (centres undefined)	CAL PDZ FP-1 62.5
COn1c(SCc2ccc(C)cc2C)nc2ccccc2c1=O	CAL PDZ FP-1 48 (no result: CAL PDZ FP-2)
O=C(CN1C(=O)CNC1=O)Nc1cc(Cl)cc(Cl)c1	none (no result: CAL PDZ FP-1)
CCn1ccnc1CN1CCc2c([nH]c3ccccc23)C1C(C)(C)C (centres undefined)	CAL PDZ FP-1 79.7
FC(F)(F)c1ccccc1NC(=S)N1CCCC1	CAL PDZ FP-1 50.2
CCN(CC)CC(=O)NCC1(c2ccccc2)CCOCC1	CAL PDZ FP-1 70
O=C(COc1ccc(F)cc1Cl)Nc1cccc(S(=O)(=O)N2CCCCCC2)c1	none
O=C1CCN(Cc2ccccc2)S(=O)(=O)c2c(F)cc(F)cc21	none
Cc1ccnc(SCC(=O)Nc2sccc2C#N)n1	CAL PDZ FP-1 39
CCCc1ncc(CN2CCCCC2C(=O)Nc2ccc(Oc3ccccc3)nc2)cn1 (centres undefined)	none (no result: CAL PDZ FP-1)
O=C(Oc1ccccc1C(=S)N1CCOCC1)c1cccc([N+](=O)[O-])c1	none
COc1ccc(C(=O)N(C)CCCC2CCCC2)cc1OC1CCN(C(C)C)CC1	none
O=C(CN1C(=O)NC2(CCOc3ccccc32)C1=O)c1ccc(F)cc1 (centres undefined)	none
O=C(C1CC(=O)N(c2ccc3c(c2)OCCO3)C1)N1CCN(S(=O)(=O)c2ccc(F)cc2)CC1 (centres undefined)	CAL PDZ FP-1 68.1
COc1ccc(NC(=O)NNC(=O)COc2ccc(Cl)cc2C)cc1OC	none
CC1(C)Cc2c(sc(NC(=O)C(=O)N3CCN(CCO)CC3)c2C(N)=O)CO1	none
CCCn1nc(C(=O)Nc2nc(-c3ccccn3)cs2)c2ccccc2c1=O	none
O=C(COC(=O)c1n[nH]c(=O)c2ccccc12)Nc1cccc(S(=O)(=O)N2CCOCC2)c1	none
COCCN(C(=O)CN1CCCc2ccccc21)c1c(N)n(Cc2ccccc2)c(=O)[nH]c1=O	RTF Ca sens act 61
Cc1cccc(NC(=O)CCS(=O)(=O)c2ccccc2)c1	CAL PDZ FP-1 62
Cc1c(C(=O)N2CCCCC2)c(S(=O)(=O)N2CCC(C)CC2)c(C)n1C	CAL PDZ FP-1 75
Cc1ccc(S(=O)(=O)NCCNc2ccc(Br)c(C)c2)cc1	CAL PDZ FP-1 39.4
Cn1ccc2cc(-c3csc(N4CCC(C(N)=O)CC4)n3)ccc21	none
COC(=O)c1sccc1NC(=O)c1cccc(Cl)c1	CAL PDZ FP-1 83
O=C(COC(=O)/C=C/c1ccccc1[N+](=O)[O-])Nc1ccc(S(=O)(=O)N2CCOCC2)cc1	CAL PDZ FP-1 35
Cc1cn(C(C)C)c(=O)n(-c2ccccc2)c1=O	CAL PDZ FP-1 33 (no result: CAL PDZ FP-2)
Cc1ccc(N(Cc2ccccc2)C(=O)c2cc(S(=O)(=O)N3CCOCC3)ccc2N2CCCC2)cc1	none
COC(=O)c1cc(S(=O)(=O)N2CCCC(C)C2)c[nH]1 (centres undefined)	CAL PDZ FP-1 78.2
Cn1nnnc1SCC(=O)Nc1ccc2c(c1)OCCO2	none (no result: CAL PDZ FP-1)
CCCN1CCN(S(=O)(=O)c2ccc3c(c2)CCC(=O)N3)CC1	CAL PDZ FP-1 46
CCOc1cc(C)c(Cl)cc1S(=O)(=O)N(CC)CC	CAL PDZ FP-1 74
O=C(CSc1nnc(-c2cccc(F)c2)o1)NC1CCCC1	none
Cn1c(NCc2ccco2)nc2c1c(=O)n(Cc1ccc(Cl)c(Cl)c1)c(=O)n2C	CAL PDZ FP-1 75.9
N#CCCN(Cc1ccccc1)S(=O)(=O)c1cccs1	CAL PDZ FP-1 61 (no result: CAL PDZ FP-2)
CCCCN(C(=O)CN1C(=O)C2CCCCC2C1=O)c1c(N)n(CCCC)c(=O)[nH]c1=O (centres undefined)	none
CC(C)c1ccccc1OCC(=O)Nc1nnc(C2CC2)s1	none
CCCCNC(=O)c1nn2c(C(F)(F)F)cc(-c3ccccc3)nc2c1Br	none
O=c1cc(-c2ccccc2Cl)oc2ccc([N+](=O)[O-])c(O)c12	none
O=C(COC(=O)c1cc(S(=O)(=O)N2CCOCC2)ccc1Cl)Nc1ccc2c(c1)OCO2	CAL PDZ FP-1 79
O=C(NCCS(=O)(=O)NCC1CCCO1)c1ccccc1 (centres undefined)	none
O=C(CSc1nccc(=O)[nH]1)NC1CCCC1	none
CC1CCC/C(=C\Nc2ccc(O)cc2)C1=O (centres undefined)	none
CC(Oc1ccc2c(-c3ccccc3)cc(=O)oc2c1)C(=O)NCC(O)c1ccccc1 (centres undefined)	none
COn1c(SCC(N)=O)nc2ccccc2c1=O	none
COc1ccc(NC(C)=O)cc1NC(=O)c1cccc(S(=O)(=O)N2CCc3ccccc32)c1	none (no result: CAL PDZ FP-1)
COc1ccc2nc(C)cc(N/N=C/c3ccccc3)c2c1	none (no result: CAL PDZ FP-1)
NC(=O)C1CCCN(C(=O)c2ccc(Cl)c(S(=O)(=O)N3CCc4ccccc43)c2)C1 (centres undefined)	none (no result: CAL PDZ FP-1)
O=C(Cn1nc(Cc2cccnc2)c2ccccc2c1=O)Nc1cc(F)ccc1F	CAL PDZ FP-1 66
CC(C)CNC(=S)NNC(=O)CC(C)O (centres undefined)	CAL PDZ FP-1 77
COc1c(Cl)cc(Br)c(OC)c1C(=O)NC(=O)Nc1nc(C)cc(C)n1	CAL PDZ FP-1 83
O=C(COC(=O)[C@@H]1CCCN1S(=O)(=O)c1ccccc1F)NCc1ccc2c(c1)OCO2	none
CC1CCCCC12NC(=O)N(CC(=O)Nc1nccs1)C2=O (centres undefined)	none
CCCC(O)(CCN1CCOCC1)c1ccc(Cl)cc1 (centres undefined)	CAL PDZ FP-1 40.8
Cc1ccc(NC(=S)NC(=O)C2CC2)cc1Cl	CAL PDZ FP-1 52
Cc1nn2c(NCCCN(C)C)c3c(nc2c1-c1ccccc1)CCCC3	CAL PDZ FP-1 active
COC(=O)[C@]1(C)N[C@H](CN(C)S(=O)(=O)c2ccc(OC(F)(F)F)cc2)[C@@H]2C(=O)N(Cc3ccccc3)C(=O)[C@@H]21	none
COC(=O)c1cc(S(=O)(=O)N2CCCCC2C)c[nH]1 (centres undefined)	none
N#CC1C(=O)NC(=O)CC12CCCCC2 (centres undefined)	CAL PDZ FP-1 80.1
Cc1ccc(NC(=O)c2cc(S(=O)(=O)N(C)C)ccc2N2CCCC2)cc1S(=O)(=O)N(C)C	none
CCOC(=O)c1c(-c2ccc(C)cc2)csc1NC(=O)/C(C#N)=C/c1ccc(O)c(OC)c1	RTF Ca sens act 49
